Here are results for 40 compounds from ChEMBL document CHEMBL1142998, “Structure-activity relationship study of tricyclic necroptosis inhibitors” (J Med Chem, 2007).

Active and inactive are the calls of the source. The calls are words filed in the database; no cut-off is given here. Bounds are passed on as bounds.

The first experiment deals with Jurkat. In words: Inhibition of TNF alpha-induced necroptosis in FADD-deficient variant human Jurkat T cells assessed as cell viability after 24 hrs. The class given is functional, cell-based. In outline: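 FADD-deficient human Jurkat T cells at 500000 cells/mL exposed to 10 ng/mL human TNF-α plus compound at 11 concentrations (0.029–100 µM), each in duplicate, 24 h, 37 °C, 5% CO2; final DMSO 0.5%. ATP luminescence viability expressed relative to compound alone (TNF/compound signal ratio). EC50 from variable-slope sigmoid nonlinear regression; two independent experiments unless noted.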
Turning to `COc1ccc([C@H]2[C@H]3CCc4ccc(OC)cc4C3=NN2C=O)cc1`, the EC50 came to 0.92 µM.

`COc1ccc2c(c1)C1=NN(C(C)=O)[C@@H](c3ccc4c(c3)OCCO4)[C@H]1CC2`: the EC50 was 2.1 µM.

Turning to `COc1ccc([C@H]2[C@H]3CCc4c(OC)cccc4C3=NN2C(C)=O)cc1`, the EC50 was above 100 µM.

For the compound `CC(=O)N1N=C2c3cc(C)ccc3OC[C@H]2[C@@H]1c1ccc(F)cc1`, the EC50 is above 100 µM.

For the compound `COc1ccc2c(c1)C1=NN(C(C)=O)[C@@H](c3ccc(OCc4ccccc4)cc3)[C@H]1CC2`, the EC50 is above 100 µM.

As to `COc1ccc([C@H]2[C@H]3CCc4ccc(F)cc4C3=NN2C(C)=O)cc1`, the EC50 stood at 0.28 µM.

In the case of `CN1C(=O)N[C@H](Cc2c[nH]c3c(Cl)cccc23)C1=O` (racemic), the EC50 came out at 0.21 µM.

Consider `COc1ccc([C@H]2[C@H]3CCc4ccc(OC)cc4C3=NN2C(N)=S)cc1`, for which the 50% effective concentration (EC50) came out at 8.8 µM.

`COc1ccc([C@H]2[C@H]3CCc4ccccc4C3=NN2C(C)=O)cc1`: the EC50 is 0.84 µM.

With `COc1ccc([C@H]2[C@@H]3CCc4ccc(F)cc4C3=NN2C(C)=O)cc1`, the EC50 is 2.7 µM.

As for `COc1ccc([C@H]2[C@H]3C[C@H](N(C)C)c4ccc(OC)cc4C3=NN2C(C)=O)cc1`, the EC50 turned out to be 5.1 µM.

As for `COc1ccc2c(c1)C1=NN(C(C)=O)[C@@H](c3ccc(F)cc3)[C@@H]1CC2`, the EC50 came out at 3.7 µM.

With `COCC(=O)N1N=C2c3cc(OC)ccc3CC[C@@H]2[C@@H]1c1ccc(OC)cc1`, the EC50 is 0.44 µM.

In the case of `CC(=O)N1N=C2c3cc(O)ccc3CC[C@@H]2[C@@H]1c1ccc(O)cc1`, the EC50 is above 100 µM.

On to `COc1ccc2c(c1)C1=NN(C(C)=O)[C@@H](c3ccc4c(c3)OCO4)[C@H]1CC2`, for which the EC50 turned out to be 2.6 µM.

On to `COc1ccc([C@H]2[C@H]3CCc4ccc(OCc5ccccc5)cc4C3=NN2C(C)=O)cc1`, for which the EC50 is 5 µM.

For `COc1ccc2c(c1)CC[C@@H]1C2=NN(C(C)=O)[C@H]1c1ccc(F)cc1`, the EC50 is above 100 µM.

For the compound `COc1ccc2c(c1)C1=NN(C(C)=O)[C@@H](c3ccc([N+](=O)[O-])cc3)[C@H]1CC2`, the EC50 is 1.8 µM.

For `COc1cc2c(cc1OC)C1=NN(C(C)=O)[C@@H](c3ccc(F)cc3)[C@H]1CC2`, the EC50 was above 100 µM.

Regarding `COc1ccc2c(c1)CC[C@H]1C2=NN(C(C)=O)[C@H]1c1ccc(F)cc1`, the EC50 was above 100 µM.

As to `COc1ccc2c(c1)C1=NN(C(C)=O)[C@@H](c3cccc(F)c3)[C@H]1CC2`, the EC50 came out at 0.68 µM.

As to `COc1ccc([C@H]2[C@H]3CCc4ccc(OC)cc4C3=NN2C(=O)COC(C)=O)cc1`, the EC50 is 3.1 µM.

In the case of `CNC(=S)N1N=C2c3cc(OC)ccc3CC[C@@H]2[C@@H]1c1ccc(OC)cc1`, the EC50 is 7.9 µM.

In the case of `COc1ccc2c(c1)C1=NN(C(C)=O)[C@@H](c3ccc(O)cc3)[C@H]1CC2`, the EC50 was 5.9 µM.

On to `COc1ccc([C@H]2[C@H]3CCc4ccc([N+](=O)[O-])cc4C3=NN2C(C)=O)cc1`, for which the EC50 amounted to 3.5 µM.

For the compound `CC(=O)N1N=C2c3cc(C)ccc3OC[C@@H]2[C@@H]1c1ccc(F)cc1`, the EC50 is 11.6 µM.

Consider `COc1ccc([C@H]2[C@H]3C[C@H](N)c4ccc(OC)cc4C3=NN2C(C)=O)cc1`, for which the EC50 is 1.2 µM.

Take `CCC(=O)N1N=C2c3cc(OC)ccc3CC[C@@H]2[C@@H]1c1ccc(OC)cc1`: the EC50 was 0.15 µM.

As for `CCN1N=C2c3cc(OC)ccc3CC[C@@H]2[C@@H]1c1ccc(OC)cc1`, the EC50 is above 100 µM.

Turning to `COc1ccc([C@H]2[C@H]3CCc4ccc(OC)cc4C3=NN2C(N)=O)cc1`, the EC50 came to 4.3 µM.

As for `COc1ccc([C@H]2[C@H]3CCc4ccc(OC)cc4C3=NN2C(=N)N)cc1`, the EC50 is above 100 µM.

Turning to `COc1ccc2c(c1)C1=NN(C(C)=O)[C@@H](c3ccc(F)cc3)[C@H]1CO2`, the EC50 amounted to 4.8 µM.

On to `COc1ccc2c(c1)C1=NN(C(C)=O)[C@@H](c3ccc(SC)cc3)[C@H]1CC2`, for which the EC50 stood at 1.1 µM.

For `COc1ccc2c(c1)C1=NN(C(C)=O)[C@@H](c3ccccc3OC)[C@H]1CC2`, the EC50 is above 100 µM.

Turning to `COc1ccc([C@H]2[C@@H]3CCc4ccc([N+](=O)[O-])cc4C3=NN2C(C)=O)cc1`, the EC50 was above 100 µM.

Regarding `CC(=O)N1N=C2c3ccccc3CC[C@@H]2[C@@H]1c1ccc(F)cc1`, the half-maximal effective concentration (EC50) worked out at 5.4 µM.

On to `COc1ccc([C@H]2[C@H]3CCc4cccc(OC)c4C3=NN2C(C)=O)cc1`, for which the EC50 is above 50 µM.

`COc1ccc2c(c1)C1=NN(C(C)=O)[C@@H](c3ccc(F)cc3)[C@H]1CC2`: the EC50 is 0.96 µM.

Take `COc1ccc([C@H]2[C@H]3CCc4ccc(OCCN5CCOCC5)cc4C3=NN2C(C)=O)cc1`: the EC50 was above 50 µM.

Another experiment concerns L929. Kind of experiment: Inhibition of zVAD.fmk-induced necroptosis in mouse L929 cells assessed as cell viability at 30 uM after 24 hrs. The class given is functional, cell-based. In outline: (§1)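 L929 cells, 100000 cells/mL, challenged with 10 ng/mL human TNF-α or 100 µM zVAD.fmk alongside compound at 30 µM or DMSO, 24 h, 37 °C, 5% CO2; final DMSO 0.5%, duplicates. Viability by luminescent ATP assay, corrected for nonspecific compound toxicity; mean % viability ± SD from two independent experiments.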
On to `COc1ccc([C@H]2[C@H]3CCc4ccc(OC)cc4C3=NN2C(C)=O)cc1`, for which the outcome was inactive.

With `CN1C(=O)N[C@H](Cc2c[nH]c3c(Cl)cccc23)C1=O` (racemic), the result was Active.

The next experiment deals with L929. In words: Inhibition of TNF alpha-induced necroptosis in mouse L929 cells assessed as cell viability at 30 uM after 24 hrs. The class given is functional, cell-based. In outline: as §1
For the compound `COc1ccc([C@H]2[C@H]3CCc4ccc(OC)cc4C3=NN2C(C)=O)cc1`, the result was Active.

With `CN1C(=O)N[C@H](Cc2c[nH]c3c(Cl)cccc23)C1=O` (racemic), the outcome was Active.

A word on the EC50: it is the concentration that produces a half-maximal response.
